TbMetRS inhib: Trypanosoma brucei MetRS inhibition; purified T. brucei MetRS, ATP depletion, Kinase-Glo luminescence; inhibition, % at 11.9 µM; hit rate 0.4% among 360,000; AID 624268;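 active = inhibition above a per-plate cutoff of the control wells' mean inhibition plus 3 SD, cut at about 5.5% in these data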;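 note: 0% = DMSO wells median and 100% = median of wells with control inhibitor compound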
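technique = Kinase-Glo luminescence, ATP depletion format | system = purified MetRS (methionyl-tRNA synthetase) enzyme from Trypanosoma brucei | timing = 15 min preincubation, 2 h reaction, all 25 °C | evaluation = percent inhibition versus plate control medians | dosing = single dose, 11.9 µM final nominal, 0.9% final DMSO | also added = substrates ATP, L-methionine and bulk Escherichia coli tRNA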
PLC-gamma1 inh: blocks human PLC-gamma1 enzyme activity | P19174 | purified PLC-gamma1, fluorogenic substrate, fluorescence | inhibition, % at 12.2 µM | hit rate 0.84% among 370,000 | AID 720700; in the data active = inhibition above about 9.5%
sPLA2-III inh: Inhibits HGIII-sPLA2 liposome hydrolysis, primary screen | Q9NZ20 | QFRET BODIPY PC-A2 liposome hydrolysis, fluorescence | inhibition, % at 12.2 µM | hit rate 0.56% among 370,000;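 active = inhibition above mean plus 3 SD of compounds lying within the high and low control bounds, cut at about 19% in these data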;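 note: 0% = median of test compound wells and 100% = no enzyme DMSO wells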
PLC-beta3 inh: PLC-beta3 (human) inhibition, primary screen; Purified PLC-beta3, fluorogenic substrate, fluorescence; hit rate 0.18% among 370,000; inhibition, % at 12.2 µM; AID 720704; Q01970; in the data active = inhibition above about 11%;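 note: 0% = median of compound wells on plate and 100% = full blocker control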
DAGLB inhibitor: diacylglycerol lipase beta (human) inhibition | Q8NCG7 | HEK293T DAGLB membrane lysate, EnzChek fluorogenic substrate | inhibition, % at 5.17 µM | hit rate 0.059% among 340,000 | AID 504411; in the data active = inhibition above about 34%;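 note: 0% = enzyme with vehicle and 100% = wells lacking enzyme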
Target sequence (Q8NCG7 whole entry, looked up): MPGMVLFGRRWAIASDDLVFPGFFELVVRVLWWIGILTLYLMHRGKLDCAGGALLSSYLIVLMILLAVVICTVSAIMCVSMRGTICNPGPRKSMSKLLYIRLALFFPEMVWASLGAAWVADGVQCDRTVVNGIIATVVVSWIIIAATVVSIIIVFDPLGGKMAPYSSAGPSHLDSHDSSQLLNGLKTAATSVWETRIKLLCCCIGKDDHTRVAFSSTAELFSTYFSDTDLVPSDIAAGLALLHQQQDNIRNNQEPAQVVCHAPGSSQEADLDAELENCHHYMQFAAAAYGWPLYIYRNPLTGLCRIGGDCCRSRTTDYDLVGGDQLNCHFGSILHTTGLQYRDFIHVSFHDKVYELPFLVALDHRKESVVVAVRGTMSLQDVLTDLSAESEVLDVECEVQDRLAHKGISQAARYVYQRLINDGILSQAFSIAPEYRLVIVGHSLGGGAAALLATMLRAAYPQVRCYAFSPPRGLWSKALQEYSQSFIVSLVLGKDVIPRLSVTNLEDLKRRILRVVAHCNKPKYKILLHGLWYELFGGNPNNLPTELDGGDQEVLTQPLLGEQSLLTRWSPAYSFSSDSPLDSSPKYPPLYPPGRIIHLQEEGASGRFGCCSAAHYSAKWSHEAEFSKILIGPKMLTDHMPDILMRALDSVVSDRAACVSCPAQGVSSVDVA
TbMetRS confirm: confirmation of Trypanosoma brucei MetRS inhibitors. shares compounds with TbMetRS inhib. inhibition, % at 11.9 µM. hit rate 93% among 1,400. T. brucei MetRS enzyme, luminescence (ATP depletion). AID 624412; in the data active = inhibition above about 7%
Jurkat cytotox: counter-screen for T. brucei MetRS inhibitors: Jurkat cell cytotoxicity. inhibition, % at 8.3 µM. shares compounds with TbMetRS inhib. Jurkat cells viability, ATP luminescence. AID 624413. hit rate 12% among 1,400; in the data active = inhibition above about 15%;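 note: 0% = vehicle and 100% = reference inhibitor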
Tb MetRS inh FP: inhibits T. brucei methionyl tRNA synthetase in orthogonal FP test; shares compounds with TbMetRS inhib; purified T. brucei MetRS, fluorescence polarization; inhibition, % at 11.9 µM; hit rate 44% among 1,400; in the data active = inhibition above about 17%;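 note: 0% = vehicle wells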
Numbers without * were called inactive; · = no result shown. Shown are actives, neighbours in structure and some others; about 1.9% of the full set was active somewhere.

SMILES	TbMetRS inhib	PLC-gamma1 inh	sPLA2-III inh	PLC-beta3 inh	DAGLB inhibitor	TbMetRS confirm	Jurkat cytotox	Tb MetRS inh FP
O=C(Nc1ccc2c(c1)OCO2)NC1CCN(S(=O)(=O)c2ccc(F)cc2)CC1	·	-4.4	5.1	2.1	·	·	·	·
COC(=O)C1=C(C)N(Cc2cccc(C(F)(F)F)c2)C(=NCc2cc(OC)c(OC)c(OC)c2)NC1c1ccccc1C(F)(F)F (stereo not given)	·	-2.7	-6.5	-2.9	·	·	·	·
CCCCc1c(-c2ccccc2OC)ncn1C1CCCCC1	·	0.1	-3.9	-0.1	·	·	·	·
Nc1n[nH]c(N)c1N=Nc1ccc(Cl)cc1Cl	9.7*	3.5	7.8	1.6	8.2	22.2*	19.2*	35.9*
O=C(O)CCCn1c(O)c(C=C2N=c3ccccc3=N2)sc1=S	29.0*	-28.6	-11.6	-42.4	2.6	43.8*	9.1	19.5*
Cc1ccc(C)c(NC(=O)c2cccc3c2-c2ccccc2C3=O)c1	·	-1.1	1.9	1.1	·	·	·	·
CCc1cc(Cn2nc(-c3ccccc3)cc2C(=O)NCc2cccc(C(F)(F)F)c2)on1	0.8	-1.3	-0.5	0.7	-6.8	·	·	·
O=C(NCCc1ccncc1)Nc1ccc(Cl)cc1	6.2*	4.5	3.8	7.0	0.9	14.2*	-0.7	0.5
c1ccc(CNc2nc(NCCc3ccncc3)c3sccc3n2)cc1	11.6*	0.6	-6.2	-0.4	·	33.5*	9.3	19.2*
COc1ccc(C(=O)OCCN2CCN(C3CN(Cc4cn(Cc5cccc(F)c5)nn4)S(=O)(=O)C3)CC2)cc1OC (stereo not given)	·	0.8	4.4	1.3	·	·	·	·
O=C(CSc1nnc2c(n1)[nH]c1ccccc12)Nc1ccc2c(c1)OCO2	75.6*	-1.9	4.2	-5.8	7.2	83.0*	6.0	70.6*
Cc1ccc(S(=O)(=O)N2CCCC2C(=O)N2CCN(c3ccccc3)CC2)cc1C (stereo not given)	·	0.1	-4.1	1.5	·	·	·	·
C#CCN(Cc1ccco1)C(=O)c1nnc2c3cc(OC)ccc3n(S(=O)(=O)c3ccc(OC)cc3)c2n1	·	-82.7	3.0	-113.1	·	·	·	·
Cc1nc2ccccc2c2oc(C(=O)N3CCc4ccccc4C3)cc12	8.7*	-3.5	-2.5	-10.7	0.5	8.9*	5.6	11.4
CN(C)c1cccc(/C=C2\CC3(OC(=O)c4ccco4)CCCN2C3)c1 (stereo not given)	·	-0.2	8.5	-1.5	·	·	·	·
O=C(CSc1nnc2c(n1)[nH]c1ccccc12)Nc1nncs1	24.5*	-2.2	1.3	-7.8	0.9	43.3*	-2.6	19.2*
CC(NC(=O)c1cccc2c1Oc1ccccc1S2)C(=O)O (stereo not given)	8.7*	·	·	·	·	11.4*	-7.8	2.0
COCCNC(=O)CCc1nnc(C2(c3ccc(Cl)cc3)CCC2)o1	-0.5	3.2	-0.4	3.4	-1.7	·	·	·
CCN(CC)S(=O)(=O)c1cc(NC(=O)c2ccc(-n3cncn3)c([N+](=O)[O-])c2)ccc1C	18.2*	6.7	-44.8	-2.6	2.5	46.9*	34.8*	38.5*
Cc1ccc(/C=N/NC(=O)C[n+]2ccccc2)o1	0.7	-1.3	4.3	-5.6	0.2	·	·	·
CS(=O)(=O)/C(C#N)=C/c1cccn1S(=O)(=O)c1ccccc1	0.0	-3.4	6.5	-7.8	2.7	·	·	·
COc1ccc(OCC(O)Cn2cnc(-c3ccc(Br)cc3)c2)cc1 (stereo not given)	13.8*	0.5	-47.9	2.2	-2.0	22.4*	0.5	7.9
COc1ccc(CN(CCN2CCOCC2)C(=O)c2ccc(F)cc2Cl)cc1OC	·	-2.1	9.4	-1.1	·	·	·	·
O=C(CSc1nc2ccccc2[nH]1)NCc1ccc2c(c1)OCO2	28.4*	-0.2	0.1	1.7	-2.4	43.0*	1.2	19.7*
O=C(CNC(=O)c1ccc2c(c1)OCO2)N/N=C(Br)/C=C/c1ccccc1	34.6*	-0.9	-9.1	-5.9	3.4	52.4*	29.1*	42.1*
SMILES	TbMetRS inhib	PLC-gamma1 inh	sPLA2-III inh	PLC-beta3 inh	DAGLB inhibitor	TbMetRS confirm	Jurkat cytotox	Tb MetRS inh FP
COC(=O)CCCC(=O)N1CCC(CCC(=O)NCc2ccc(F)cc2)CC1	-0.8	1.5	3.2	-2.2	0.9	·	·	·
N#CCCCc1cn(-c2cccc(-c3noc4c3C(=O)N(CC(=O)N3CCOCC3)CC4)c2)nn1	·	0.8	3.0	1.8	·	·	·	·
NS(=O)(=O)c1cccc(NC(=O)Cc2ccc(Cl)c(Cl)c2)c1	11.9*	1.7	-18.9	-3.9	-3.5	19.1*	5.9	11.8
Oc1ccc(Cl)cc1CNc1cnc2ccccc2c1	12.6*	-43.6	-50.4	-56.5	3.5	14.1*	30.3*	9.6
Cc1ccccc1C(=O)N(C)[C@H]1C[C@H]2c3[nH]c4ccccc4c3CCN2C(=O)[C@H]1[C@H](C)O	31.4*	-208.3	-13.7	-281.2	0.8	47.9*	4.2	18.1*
C/C(=N\NC(=O)c1nn(C)c(C)c1Br)c1ccc(NC(=O)c2ccoc2C)cc1	-0.3	0.6	12.6	-0.3	0.8	·	·	·
OC(c1ccccc1)(c1ccccc1)C1CCN(CCCOc2cccc(C(F)(F)F)c2)CC1	·	1.5	-13.9	2.4	·	·	·	·
Cn1c(CN2CCCC(C(=O)c3ccc4c(c3)OCO4)C2)nc2ccccc21 (stereo not given)	6.4*	4.2	1.3	-0.6	-0.4	12.2*	-1.2	0.7
O=C(O)c1cccc(-n2c(O)c(C=C3N=c4ccccc4=N3)sc2=S)c1	18.5*	-100.2	-13.6	-140.1	9.4	40.9*	-3.5	13.5
O=c1[nH]c(-c2ccccc2)cn1C1CCN(Cc2ccc(-c3nc4ccc(Br)cc4nc3-c3ccccc3)cc2)CC1	·	-4.6	6.9	-3.8	·	·	·	·
O=C(CCn1nnc2ccccc21)N1CCN(c2cccc(C(F)(F)F)c2)CC1	·	2.1	3.9	1.2	·	·	·	·
O=C(NC1CCCCN(Cc2cccc(Cl)c2)C1=O)c1ccccc1 (stereo not given)	·	1.8	-0.2	1.8	·	·	·	·
O=C1CC(c2nc3ccccc3[nH]2)CN1c1cccc(C(F)(F)F)c1 (stereo not given)	20.8*	4.7	8.6	-2.5	-4.9	26.8*	5.6	9.9

Source: PubChem BioAssay (The Scripps Research Institute Molecular Screening Center)
